Measured values reported in PubChem BioAssay AID743061 (The Scripps Research Institute Molecular Screening Center, 2013).

target: Methionine--tRNA ligase, mitochondrial (Homo sapiens) (UniProt Q96GW9); assay: inhibitors of human mitochondrial MetRS, late-stage follow-up, selectivity assay for T. brucei MetRS inhibitor project, biochemical, radioactivity, round 1 (AID 743061); details: recombinant human mtMetRS, [3H]Met tRNA charging, at 1 µM, stronger effect = higher value;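 further: 0% = DMSO with full reaction and 100% = DMSO wells lacking tRNA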
Procedure, shortened: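 System: human mitochondrial MetRS enzyme / Buffer or medium: pH 8.0 reaction buffer containing 2.5 mM ATP / Probe or stimulus: 240 nM [3H]methionine with bulk E. coli tRNA acceptor / Doses: 10 and 1 µM / Times: 15 min compound–enzyme preincubation, then 1 h reaction at room temperature / Detection: scintillation counts of TCA-precipitated charged tRNA on filters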

Compound | inhibition [%]
O=C(NCc1nc2ccccc2[nH]1)C1=C[C@@H](c2ccc(Br)cc2)C[C@@H](OCCCCO)O1 | -9.46
O=C(C(=O)N1CCOCC1)c1cn(CC(=O)N2CCCc3ccccc32)c2ccccc12 | 8.2
O=C(NCc1nc2ccccc2[nH]1)C1=C[C@@H](C2CC2)C[C@@H](OCc2ccc(CO)cc2)O1 | -11.4
O=C1[C@@H]2Cc3c([nH]c4ccccc34)C(c3cccc([N+](=O)[O-])c3)N2C(=O)CN1CCCO (some centres undefined) | -17.4
O=C(CC=NOCc1ccc([N+](=O)[O-])cc1)Nc1ccc(Br)cc1 | -22.4
COc1ccc(CNC(=O)CSc2nnc3c(n2)[nH]c2ccc(F)cc23)cc1 | -29.7
O=C(NCCc1nc2ccccc2[nH]1)c1ccc(Cl)cc1 | 5.42
Cc1cccc2[nH]c(CCN(C)C(=O)c3cccc(C4CCNC4)c3)nc12 (centres undefined) | -6.15
CC(C)c1nc2ccc(C(=O)N(C)CCc3nc4ccc(F)cc4[nH]3)cc2o1 | -1.54
CCN(C(=O)Cn1cc(C(=O)C(=O)N2CCOCC2)c2ccccc21)c1ccccc1 | -12.3
O=C(NCCc1nc2ccccc2[nH]1)c1c(F)cccc1F | 0.56
COCCc1nc2ccc(C(=O)NCCc3nc4ccc(OC)cc4[nH]3)cc2o1 | -5.43
COc1ccc(NC(=O)CSc2nnc3c4cc(C)ccc4n(C)c3n2)cc1 | -0.75
CC1Cc2ccccc2N1C(=O)Cn1cc(C(=O)C(=O)N2CCOCC2)c2ccccc21 (centres undefined) | -0.48
Cc1cccc2[nH]c(C3CCCN(C(=O)c4cccc5cccnc45)C3)nc12 (centres undefined) | -4.24
CCO[C@@H]1OC(C(=O)NCc2nc3ccccc3[nH]2)=C[C@H](c2ccc(Br)cc2)[C@H]1CCCO | -4.89
Cc1cccc(C(=O)NCCc2nc3ccccc3n2CCOc2ccccc2)c1 | 1.28
O=C(NCc1nc2ccccc2[nH]1)C1=C[C@@H](c2csc3ccccc23)C[C@@H](OCCCCO)O1 | -15
O=C(NCc1nc2ccccc2[nH]1)C1=C[C@H](c2ccccc2)C[C@H](OCc2ccc(CO)cc2)O1 | -8.08
